Data as given in ChEMBL document CHEMBL1158128, “Cytotoxic styryl-lactones from the leaves and twigs of Polyalthia crassa” (2006).
Values after ≈ are worked out from the molar mass of the structure shown.

Assays:
Conditions in all cases: read-out: ED50 (the source's name)
Lu1 = experiment: Cytotoxicity against human Lu1 cells by SRB assay; assay type: functional
Outline: (§1)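 Colorimetric cytotoxicity read-out on a panel of cultured mammalian cancer cell lines, run by an earlier published method, with ellipticine as the positive control.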

[1] = Cytotoxicity against rat ASK cells by SRB assay
[2] = Cytotoxicity against human BCA1 cells by SRB assay; assay type: functional; outline: as §1
KB = experiment: Cytotoxicity against human KB cells by SRB assay; assay type: functional; outline: as §1
Col2 = experiment: Cytotoxicity against human Col2 cells by SRB assay; assay type: functional; outline: as §1
P388 = experiment: Cytotoxicity against mouse P388 cells by SRB assay; assay type: functional; outline: as §1

For `O=C1C=C[C@H](OC(=O)/C=C/c2ccccc2)[C@H]([C@H](OC(=O)/C=C/c2ccccc2)[C@H](OC(=O)/C=C/c2ccccc2)c2ccccc2)O1`, the EC50 (Lu1) was > 5 µg/mL, the EC50 [1] was > 5 µg/mL and the EC50 [2] was > 5 µg/mL. The EC50 (KB) was > 5 µg/mL, the EC50 (Col2) was > 5 µg/mL and the EC50 (P388) was 3.1 µg/mL (≈ 4.84 µM).

Compound `O=C1C=C[C@H](OC(=O)/C=C/c2ccccc2)[C@H]([C@H](O)[C@H](O)c2ccccc2)O1` has an EC50 (Lu1) of 1.9 µg/mL (≈ 4.99 µM), an EC50 [1] of 1.6 µg/mL (≈ 4.21 µM) and an EC50 [2] of 0.92 µg/mL (≈ 2.42 µM). It also gave an EC50 (KB) of 1.7 µg/mL (≈ 4.47 µM), an EC50 (Col2) of 1.9 µg/mL (≈ 4.99 µM) and an EC50 (P388) of 0.18 µg/mL (≈ 0.473 µM).

For `O=C1C=C[C@]2(C[C@H](O)[C@@H](c3ccccc3)O2)O1`, the EC50 (Lu1) was > 5 µg/mL, the EC50 [1] was 3.1 µg/mL (≈ 13.3 µM) and the EC50 [2] was 3.2 µg/mL (≈ 13.8 µM). It also gave an EC50 (KB) of 3.3 µg/mL (≈ 14.2 µM), an EC50 (Col2) of 4 µg/mL (≈ 17.2 µM) and an EC50 (P388) of 1.1 µg/mL (≈ 4.74 µM).

In the case of `O=C(/C=C/c1ccccc1)O[C@@H]1[C@H]([C@@H](O)c2ccccc2)O[C@H]2CC(=O)O[C@@H]12` [(+)-CRASSALACTONE B], the EC50 (Lu1) is reported as > 5 µg/mL, the EC50 [1] is reported as > 5 µg/mL and the EC50 [2] is reported as > 5 µg/mL. For the same compound, the EC50 (KB) was > 5 µg/mL, the EC50 (Col2) was > 5 µg/mL and the EC50 (P388) was 3.8 µg/mL (≈ 9.99 µM).

With `O=C(/C=C/c1ccccc1)O[C@H](c1ccccc1)[C@H]1O[C@@H]2CC(=O)O[C@@H]2[C@H]1O` [(+)-CRASSALACTONE C] the EC50 (Lu1) was > 5 µg/mL, the EC50 [1] was > 5 µg/mL and the EC50 [2] was > 5 µg/mL. The EC50 (KB) was > 5 µg/mL, the EC50 (Col2) was > 5 µg/mL and the EC50 (P388) was > 5 µg/mL.

In the case of `COc1c(O)cc2c3c(cc4ccccc4c13)NC2=O` [ARISTOLACTAM AII], the EC50 (Lu1) is reported as > 5 µg/mL, the EC50 [1] is reported as > 5 µg/mL and the EC50 [2] is reported as > 5 µg/mL. For the same compound, the EC50 (KB) was > 5 µg/mL, the EC50 (Col2) was > 5 µg/mL and the EC50 (P388) was 2.7 µg/mL (≈ 10.2 µM).

In the case of `Cc1c2ccncc2c(C)c2c1[nH]c1ccccc12` [ELLIPTECINE], the EC50 (Lu1) is reported as 0.56 µg/mL (≈ 2.27 µM), the EC50 [1] is reported as 0.6 µg/mL (≈ 2.44 µM) and the EC50 [2] is reported as 0.65 µg/mL (≈ 2.64 µM). It also gave an EC50 (KB) of 0.65 µg/mL (≈ 2.64 µM), an EC50 (Col2) of 0.53 µg/mL (≈ 2.15 µM) and an EC50 (P388) of 0.52 µg/mL (≈ 2.11 µM).
